Assay results taken from ChEMBL document CHEMBL1156888, “The first low microM SecA inhibitors” (Bioorg Med Chem, 2010).
Calls of active or inactive are those of the source. No cut-off for these calls is given here.

Assays:
Escherichia coli [1] = test: Inhibition of Escherichia coli SecA N-terminal fragment EcN68 assessed as phosphate release at 100 uM by Malachite green assay
Procedure, shortened: (§1)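 ATPase of truncated E. coli SecA N68 (lacks C-terminal regulatory domain), 2.25 µg per reaction, with 2 mM ATP in 50 mM Tris-HCl pH 7.6, 20 mM KCl, 20 mM NH4Cl, 1 mM DTT, 2 mM Mg(OAc)2, 10% DMSO. Run at 40 °C for 20 min, stopped with malachite green then citric acid, 40 min at room temperature, A660 read. Activity remaining expressed as percent of compound-free control. At least triplicate, SEM.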

Escherichia coli [2] = test: Inhibition of Escherichia coli SecA N-terminal fragment EcN68 assessed as phosphate release at 30 uM by Malachite green assay; procedure, shortened: as §1
Escherichia coli [3] = test: Inhibition of Escherichia coli SecA N-terminal fragment EcN68 assessed as phosphate release at 5 uM by Malachite green assay; procedure, shortened: as §1
[4] = Inhibition of Escherichia coli full length SecA assessed as phosphate release by Malachite green assay
Procedure, shortened: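 Full-length SecA (5 µg) in 50 µL with 2 mM ATP, 50 mM Tris-HCl pH 7.6, 20 mM KCl, 20 mM NH4Cl, 1 mM DTT, 2 mM Mg(OAc)2, 10% DMSO; 40 °C, 40 min. Stopped with malachite green then 34% citric acid; 40 min room temperature, A660. Activity as percent of no-compound controls; at least triplicate.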

[5] = Inhibition of Escherichia coli SecA N-terminal fragment EcN68 assessed as phosphate release by Malachite green assay
Procedure, shortened: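 Truncated SecA lacking the C-terminal regulatory domain (2.25 µg) in 50 µL with 2 mM ATP, 50 mM Tris-HCl pH 7.6, 20 mM KCl, 20 mM NH4Cl, 1 mM DTT, 2 mM Mg(OAc)2, 10% DMSO; 40 °C, 20 min. Stopped with malachite green then 34% citric acid; 40 min room temperature, A660. Percent remaining ATPase versus no-compound controls; at least triplicate.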

Escherichia coli [6] = test: Antimicrobial activity against permeability mutant Escherichia coli NR698 after 10 to 12 hrs; format: functional, organism-based
Procedure, shortened: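 Outer-membrane-permeable MC4100 imp4213 mutant; log-phase cells (OD600 ~0.5–1.0) diluted to OD600 0.05, compounds added from 100% DMSO stocks, cultures with 5% DMSO final, shaken at 37 °C, 1050 rpm, 10–12 h.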

Escherichia coli [7] = test: Antimicrobial activity against wild type Escherichia coli MC4100 after 10 to 12 hrs; format: functional, organism-based
Procedure, shortened: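 E. coli K-12 wild-type strain MC4100. Log-phase cells (OD600 ~0.5 to 1.0) diluted to OD600 0.05, compounds added from 100% DMSO stocks, final 5% DMSO. Cultured with shaking at 37 °C, 1050 rpm, for 10 to 12 h.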

Cc1onc(-c2c(Cl)cccc2Cl)c1C(=O)N1CCOCC1
inhibition (Escherichia coli [1]): inactive

Cc1onc(-c2c(Cl)cccc2Cl)c1C(=O)NC1CCCCC1
inhibition (Escherichia coli [1]): inactive

Clc1ccc2oc(SCc3ccc(CSc4nc5cc(Cl)ccc5o4)cc3)nc2c1
inhibition (Escherichia coli [1]): Active

CCc1ccc(C2=NC(SCc3ccc(CSc4nc(-c5ccc(CC)cc5)c(C#N)c(=O)[nH]4)cc3)=NC(=O)C2C#N)cc1 (stereo not drawn)
inhibition (Escherichia coli [1]): Active | inhibition (Escherichia coli [2]): Active | inhibition (Escherichia coli [3]): Active

CCc1ccc(-c2nc(SCc3ccccc3)[nH]c(=O)c2C#N)cc1
inhibition (Escherichia coli [2]): Active

Cc1onc(-c2c(Cl)cccc2Cl)c1C(=O)Nc1ccc(F)c(Cl)c1
inhibition (Escherichia coli [1]): inactive

O=[N+]([O-])c1ccc2oc(SCc3ccc(CSc4nc5cc([N+](=O)[O-])ccc5o4)cc3)nc2c1
inhibition (Escherichia coli [1]): Active

N#Cc1c(-c2ccc(Br)cc2)nc(SCc2ccc(CSC3=NC(=O)C(C#N)C(c4ccc(Br)cc4)=N3)cc2)[nH]c1=O (stereo not drawn)
inhibition (Escherichia coli [1]): Active | IC50 [4]: 20 µM | inhibition (Escherichia coli [2]): Active | inhibition (Escherichia coli [3]): Active | IC50 [5]: 2 µM

N#Cc1c(-c2cccc3ccccc23)nc(SCc2ccc(CSC3=NC(=O)C(C#N)C(c4cccc5ccccc45)=N3)cc2)[nH]c1=O (stereo not drawn)
inhibition (Escherichia coli [1]): Active | inhibition (Escherichia coli [2]): Active | inhibition (Escherichia coli [3]): Active

Cc1onc(-c2c(Cl)cccc2Cl)c1C(=O)Nc1cccc(Cl)c1
inhibition (Escherichia coli [1]): inactive

Cc1cc(NC(=O)c2c(-c3c(Cl)cccc3Cl)noc2C)ccc1Br
inhibition (Escherichia coli [1]): inactive

Cc1ccc(NC(=O)c2c(-c3c(Cl)cccc3Cl)noc2C)c(C)c1
inhibition (Escherichia coli [1]): inactive

Cc1onc(-c2c(Cl)cccc2Cl)c1C(=O)NC1CCC(C)CC1 (stereo not drawn)
inhibition (Escherichia coli [1]): inactive

O=[N+]([O-])c1cccc2oc(SCc3ccc(CSc4nc5c([N+](=O)[O-])cccc5o4)cc3)nc12
inhibition (Escherichia coli [1]): Active

Cc1cccc(NC(=O)c2c(-c3c(Cl)cccc3Cl)noc2C)c1
inhibition (Escherichia coli [1]): inactive

COc1ccc(C2=NC(SCc3ccc(CSc4nc(-c5ccc(OC)cc5)c(C#N)c(=O)[nH]4)cc3)=NC(=O)C2C#N)cc1 (stereo not drawn)
inhibition (Escherichia coli [1]): Active | inhibition (Escherichia coli [2]): Active

Cc1onc(-c2c(F)cccc2Cl)c1C(=O)Nc1ccc(Sc2ccccc2)nc1Sc1ccccc1
inhibition (Escherichia coli [1]): Active

Cc1ccccc1NC(=O)c1c(-c2c(Cl)cccc2Cl)noc1C
inhibition (Escherichia coli [1]): inactive | IC50 [4]: 60 µM

c1ccc2oc(SCc3ccc(CSc4nc5ccccc5o4)cc3)nc2c1
inhibition (Escherichia coli [1]): Active

Clc1ccc2nc(SCc3ccc(CSc4nc5ccc(Cl)cc5s4)cc3)sc2c1
inhibition (Escherichia coli [1]): Active

CC(C)c1ccc(-c2nc(SCc3ccccc3)[nH]c(=O)c2C#N)cc1
inhibition (Escherichia coli [2]): Active

N#Cc1c(-c2ccc(-c3ccccc3)cc2)nc(SCc2ccccc2)[nH]c1=O
inhibition (Escherichia coli [2]): Active | MIC (Escherichia coli [6]): Active | MIC (Escherichia coli [7]): inactive

Cc1ccc2oc(SCc3ccc(CSc4nc5cc(C)ccc5o4)cc3)nc2c1
inhibition (Escherichia coli [1]): Active

Cc1onc(-c2c(Cl)cccc2Cl)c1C(=O)N1CCSCC1
inhibition (Escherichia coli [1]): inactive

N#Cc1c(-c2ccc(-c3ccccc3)cc2)nc(SCc2ccc(CSC3=NC(=O)C(C#N)C(c4ccc(-c5ccccc5)cc4)=N3)cc2)[nH]c1=O (stereo not drawn)
inhibition (Escherichia coli [1]): Active | IC50 [4]: 50 µM | inhibition (Escherichia coli [2]): Active | inhibition (Escherichia coli [3]): Active | IC50 [5]: 2 µM | MIC (Escherichia coli [7]): inactive

CC(C)c1ccc(C2=NC(SCc3ccc(CSc4nc(-c5ccc(C(C)C)cc5)c(C#N)c(=O)[nH]4)cc3)=NC(=O)C2C#N)cc1 (stereo not drawn)
inhibition (Escherichia coli [1]): Active | inhibition (Escherichia coli [2]): Active | inhibition (Escherichia coli [3]): Active

N#Cc1c(-c2cccc3ccccc23)nc(SCc2ccccc2)[nH]c1=O
inhibition (Escherichia coli [2]): Active

Cc1cccc(C2=NC(SCc3ccc(CSc4nc(-c5cccc(C)c5)c(C#N)c(=O)[nH]4)cc3)=NC(=O)C2C#N)c1 (stereo not drawn)
inhibition (Escherichia coli [1]): Active | inhibition (Escherichia coli [2]): Active

Cc1onc(-c2c(Cl)cccc2Cl)c1C(=O)N1CCCCC1
inhibition (Escherichia coli [1]): inactive

N#Cc1c(-c2ccccc2)nc(SCc2ccc(CSC3=NC(=O)C(C#N)C(c4ccccc4)=N3)cc2)[nH]c1=O (stereo not drawn)
inhibition (Escherichia coli [1]): Active | inhibition (Escherichia coli [2]): Active

Cc1onc(-c2c(Cl)cccc2Cl)c1C(=O)NCc1ccccc1Br
inhibition (Escherichia coli [1]): inactive

N#Cc1c(-c2ccc(Br)cc2)nc(SCc2ccccc2)[nH]c1=O
inhibition (Escherichia coli [2]): Active

Cc1onc(-c2c(Cl)cccc2Cl)c1C(=O)Nc1ccccc1F
inhibition (Escherichia coli [1]): inactive

Cc1onc(-c2c(Cl)cccc2Cl)c1C(=O)NCc1cccc(Br)c1
inhibition (Escherichia coli [1]): inactive

Cc1ccc(C2=NC(SCc3ccc(CSc4nc(-c5ccc(C)cc5)c(C#N)c(=O)[nH]4)cc3)=NC(=O)C2C#N)cc1 (stereo not drawn)
inhibition (Escherichia coli [1]): Active | inhibition (Escherichia coli [2]): Active | inhibition (Escherichia coli [3]): Active
